Reference: ChEMBL document CHEMBL4732206, “Novel diaryl-2H-azirines: Antitumor hybrids for dual-targeting tubulin and DNA” (Eur J Med Chem, 2021)
Activity calls are given as the source filed them. The rule behind the calls is not given here.

Tests used:
A2780 [1] = assay: Antiproliferative activity against human A2780 cells assessed as reduction in cell viability incubated for 48 hrs by MTT assay; type: functional, cell-based; conditions: A2780, 48 h
Summary of the method: (§1)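 Cells were grown in DMEM with 10% FBS and penicillin/streptomycin at 37 °C and 5% CO2. They were seeded for 24 h, then treated with graded concentrations for 48 h. MTT (5 mg/mL) was added for a further 4 h at 37 °C. Formazan was dissolved in DMSO and absorbance read at 570 nm. IC50 was taken from the concentration-response curve.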

HCT-116 = assay: Antiproliferative activity against human HCT-116 cells assessed as reduction in cell viability incubated for 48 hrs by MTT assay; type: functional, cell-based; conditions: HCT-116, 48 h; summary of the method: as §1
HeLa [2] = assay: Antiproliferative activity against human HeLa cells assessed as reduction in cell viability incubated for 48 hrs by MTT assay; type: functional, cell-based; summary of the method: as §1
A549 = assay: Antiproliferative activity against human A549 cells assessed as reduction in cell viability incubated for 48 hrs by MTT assay; type: functional, cell-based; conditions: A549, 48 h; summary of the method: as §1
[3] = Inhibition of pig brain tubulin polymerization by spectrophotometry; set-up: species or system Sus scrofa
Tubulin (Homo sapiens) = Tubulin (Homo sapiens) (UniProt P68371+Q9H4B7+P0DPH7+P68366+Q13509+Q71U36+P04350+Q3ZCM7+P07437+P68363+Q9BQE3+Q6PEY2+Q13885+Q9BVA1+Q9BUF5); assay: Inhibition of tubulin polymerization in human HeLa cells assessed as disorganisation of microtubule at 100 to 200 nM incubated for overnight by DAPI staining based immunofluorescence assay; type: cell-based; conditions: dose 100-200 nM
Summary of the method: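 HeLa cells were exposed overnight to a range of compound concentrations, with DMSO as the negative control. Cells were fixed in methanol, permeabilised with 0.1% Triton X-100 and blocked in 3% BSA for 1 h. They were probed with anti-α-tubulin monoclonal antibody overnight at 4 °C, then an Alexa 488 secondary antibody. Nuclei were stained with DAPI for 10 min at room temperature, and cells were imaged by confocal fluorescence microscopy.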

Jurkat [4] = assay: Induction of DNA damage in human Jurkat cells assessed as increase in DNA lesion incubated for 48 hrs by comet assay; type: functional, cell-based; conditions: dose 100-400 nM
Summary of the method: (§2)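 Jurkat cells were exposed to graded concentrations, MMC 200 nM positive control or DMSO for 48 h at 37 °C, with work done in darkness. Cells were embedded in LM agarose on comet slides and lysed for 2 h at 4 °C. Slides were unwound in 1 mM EDTA/200 mM NaOH for 30 min, electrophoresed at 25 V for 15 min, stained with ethidium bromide and imaged by fluorescence microscopy. Tail moment was scored.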

Jurkat [5] = assay: Induction of DNA damage in human Jurkat cells assessed as upregulation of Bax protein expression incubated for 48 hrs by Western blot analysis; type: functional, cell-based; conditions: dose 2-8 µM
Jurkat [6] = assay: Induction of DNA damage in human Jurkat cells assessed as upregulation of GADD45alpha protein expression incubated for 48 hrs by Western blot analysis; type: functional, cell-based; conditions: dose 2-8 µM
HeLa [7] = assay: Induction of apoptosis in human HeLa cells assessed as viable cells at 1 uM incubated for 48 hrs by annexin-V-FITC and PI staining based flow cytometry analysis (reference value: 97.34 %); type: functional; conditions: read-out: Activity
HeLa [8] = assay: Induction of apoptosis in human HeLa cells assessed as early apoptotic cells at 1 uM incubated for 48 hrs by annexin-V-FITC and PI staining based flow cytometry analysis (reference value: 2.25 %); type: functional
HeLa [9] = assay: Induction of apoptosis in human HeLa cells assessed as late apoptotic cells at 1 uM incubated for 48 hrs by annexin-V-FITC and PI staining based flow cytometry analysis (reference value: 0.23 %); type: functional
HeLa [10] = assay: Induction of apoptosis in human HeLa cells assessed as early apoptotic cells at 2 uM incubated for 48 hrs by annexin-V-FITC and PI staining based flow cytometry analysis (reference value: 2.25 %); type: functional
HeLa [11] = assay: Induction of apoptosis in human HeLa cells assessed as late apoptotic cells at 2 uM incubated for 48 hrs by annexin-V-FITC and PI staining based flow cytometry analysis (reference value: 0.23 %); type: functional
HeLa [12] = assay: Induction of apoptosis in human HeLa cells assessed as necrotic cells at 2 uM incubated for 48 hrs by annexin-V-FITC and PI staining based flow cytometry analysis (reference value: 0.18 %); type: functional
HeLa [13] = assay: Induction of apoptosis in human HeLa cells assessed as viable cells at 4 uM incubated for 48 hrs by annexin-V-FITC and PI staining based flow cytometry analysis (reference value: 97.34 %); type: functional; conditions: read-out: Activity
HeLa [14] = assay: Induction of apoptosis in human HeLa cells assessed as early apoptotic cells at 4 uM incubated for 48 hrs by annexin-V-FITC and PI staining based flow cytometry analysis (reference value: 2.25 %); type: functional
HeLa [15] = assay: Induction of apoptosis in human HeLa cells assessed as necrotic cells at 4 uM incubated for 48 hrs by annexin-V-FITC and PI staining based flow cytometry analysis (reference value: 0.18 %); type: functional
HeLa [16] = assay: Induction of apoptosis in human HeLa cells assessed as early apoptotic cells at 8 uM incubated for 48 hrs by annexin-V-FITC and PI staining based flow cytometry analysis (reference value: 2.25 %); type: functional
HeLa [17] = assay: Induction of apoptosis in human HeLa cells assessed as late apoptotic cells at 8 uM incubated for 48 hrs by annexin-V-FITC and PI staining based flow cytometry analysis (reference value: 0.23 %); type: functional
HeLa [18] = assay: Induction of apoptosis in human HeLa cells assessed as upregulation of p53 protein expression by Western blot analysis; type: functional, cell-based; conditions: dose 2-8 µM
Summary of the method: (§3)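 HeLa cells were treated with graded concentrations or DMSO, washed in PBS and lysed. Protein was measured by BCA, separated by SDS-PAGE and transferred to PVDF. Membranes were blocked in 5% BSA/TBST, incubated with primary antibodies overnight at 4 °C, then with HRP secondary antibodies. Bands were detected by chemiluminescence.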

HeLa [19] = assay: Induction of cell cycle arrest in human HeLa cells assessed as upregulation of cyclinB1 protein expression at 0.8 to 3.2 uM by Western blot analysis; type: functional, cell-based; conditions: dose 0.8-3.2 µM; summary of the method: as §3
A2780 [20] = assay: Antitumor activity against human A2780 cells xenografted in Balb/c mouse assessed as reduction in tumor weight at 25 to 50 mg/kg administered every two days; type: functional, organism-based; conditions: dose 25-50 mg/kg
Summary of the method: (§4)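 Nude mice carried A2780 cells implanted in PBS in the right flank. When tumors reached 100 mm³, mice were randomized into four groups (n = 10): vehicle, 25 or 50 mg/kg test compound, and PTX 10 mg/kg. Dosing was every two days; vehicle was 10% castor oil and 10% DMSO in PBS. Volume (π/6 × length × width²) and body weight were measured by caliper and scale at each dose. Tumors were excised and weighed at the end.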

[21] = Toxicity in Balb/c mouse xenografted with human A2780 cells assessed as effect on body weight at 25 to 50 mg/kg administered every two days; type: organism-based; conditions: in vivo, dose 25-50 mg/kg; summary of the method: as §4
[22] = Toxicity in Balb/c mouse xenografted with human A2780 cells assessed as adverse effect at 25 to 50 mg/kg administered every two days; type: organism-based; conditions: in vivo, dose 25-50 mg/kg
Jurkat [23] = assay: Induction of DNA damage in human Jurkat cells assessed as increase in tail moment at 100 to 400 nM incubated for 48 hrs by comet assay; type: functional, cell-based; conditions: dose 100-400 nM; summary of the method: as §2

Q: For `COc1ccc(C2N=C2c2cc(OC)c(OC)c(OC)c2)cc1F` (stereo unspecified), which IC50 (A2780 [1]) is on record?
A: Its IC50 is 160 nM.

Q: And the IC50 (HCT-116)?
A: The IC50 was 630 nM.

Q: What about the IC50 (HeLa [2]) of the same compound?
A: Its IC50 is 870 nM.

Q: What about the IC50 (A549) of the same compound?
A: Its IC50 is 1190 nM.

Q: What about the IC50 [3] of the same compound?
A: The IC50 was 3300 nM.

Q: What about the inhibition (Tubulin (Homo sapiens)) of the same compound?
A: The inhibition was “Active”.

Q: And the Activity (Jurkat [4])?
A: Its Activity is “Dose-dependent effect”.

Q: And the Activity (Jurkat [5])?
A: The Activity was “Dose-dependent effect”.

Q: What about the Activity (Jurkat [6]) of the same compound?
A: Its Activity is “Dose-dependent effect”.

Q: What about the viability at 1 µM (HeLa [7]) of the same compound?
A: Its viability at 1 µM is 95.5%.

Q: And the Activity (HeLa [8])?
A: Its Activity is 2.86%.

Q: And the Activity (HeLa [9])?
A: The Activity was 1.38%.

Q: And the Activity (HeLa [10])?
A: Its Activity is 18.98%.

Q: What about the Activity (HeLa [11]) of the same compound?
A: The Activity was 5.72%.

Q: What about the Activity (HeLa [12]) of the same compound?
A: Its Activity is 0.65%.

Q: What about the viability at 4 µM (HeLa [13]) of the same compound?
A: The viability at 4 µM was 63.5%.

Q: And the Activity (HeLa [14])?
A: The Activity was 28.43%.

Q: And the Activity (HeLa [15])?
A: Its Activity is 0.56%.

Q: And the Activity (HeLa [16])?
A: Its Activity is 50.47%.

Q: What about the Activity (HeLa [17]) of the same compound?
A: The Activity was 7.79%.

Q: What about the Activity (HeLa [18]) of the same compound?
A: Its Activity is “Dose-dependent effect”.

Q: And the Activity (HeLa [19])?
A: The Activity was “Active”.

Q: What about the Activity (A2780 [20]) of the same compound?
A: The Activity was “Active”.

Q: And the Activity [21]?
A: Its Activity is “Non-Toxic”.

Q: What about the Activity [22] of the same compound?
A: The Activity was “Non-Toxic”.

Q: And the Activity (Jurkat [23])?
A: Its Activity is “Active”.
